Experiments:
[1] = PK of TRH and 79 after oral administration to fasted conscious rats; type: in vivo, rat
How it was run: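 Male Wistar rats (10–11 weeks, 230–274 g, n ≥ 4), fasted from the evening before dosing to the 12 h sample. Jugular cannula placed under isoflurane 2–3 days before. Single p.o. dose of 40 mg/4 mL/kg in saline. Heparinized blood (~0.3 mL) drawn via cannula; plasma deproteinized with methanol; HPLC with UV absorbance detection. Cmax, Tmax, AUC0–8h given as mean ± SD.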

[2] = system: reserpine-induced hypothermia mice; assay: Antagonistic effect on reserpine-induced hypothermia in mice; type: in vivo; conditions: p.o.
How it was run: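 Male ddY mice (bought at 6 weeks, 1-week quarantine, ~25 °C). Reserpine 3 mg/kg s.c.; mice with rectal temperature ≤30 °C about 18 h later were used. Test compound in saline p.o. at 5 μmol/kg, TRH at 50 μmol/kg, saline controls. Rectal temperature by thermistor before and up to 7 h post-dose. Trapezoidal AUC0–7h, with saline AUC subtracted. Mean ± SD, ≥3 animals.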

[3] = system: CYP1A2, CYP2A6, CYP2B6, CYP2C8, CYP2C9, CYP2C19, CYP2D6, CYP2E1, CYP3A4/5, CYP4A11; assay: Direct CYP inhibition, 10 CYP enzymes; type: in vitro ADME; conditions: human
[4] = system: CYP1A2, CYP2A6, CYP2B6, CYP2C9, CYP2C19, CYP2D6, CYP2E1, CYP3A4/5, CYP4A11; assay: Direct CYP inhibition, 10 CYP enzymes; type: in vitro ADME; conditions: human
[5] = system: rats with Ara-C-induced cerebellar damage; assay: Ara-C-induced cerebellar ataxia in rats, open field fall index; type: in vivo, rat; conditions: 79 10 and 30 mg/kg p.o. once daily for 7 days, vs control
[6] = system: rats; assay: Acute lethal dose, single oral administration in rats; type: in vivo, rat
[7] = system: plasma TSH level; assay: TSH releasing activity after oral administration in rats; type: in vivo; conditions: rat
How it was run: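 Male Sprague-Dawley rats (258–320 g, n ≥ 4, fed), dosed p.o. at 0.1 or 1 mg/2 mL/kg in water. Blood taken by decapitation at scheduled times, clotted 30 min at 25 °C, centrifuged for serum. TSH measured by [125I] rat TSH assay kit with magnetic separation. Mean ± SD.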

[8] = molecular target: human TRH-R; conditions: read-out: Ki for human TRH-R; in vitro binding, reported previously; cited from earlier work
[9] = molecular target: T1, CYP2C8 (Homo sapiens, UniProt P10632); assay: Direct CYP inhibition, CYP2C8; type: in vitro ADME
T1 sequence (P10632 1-490): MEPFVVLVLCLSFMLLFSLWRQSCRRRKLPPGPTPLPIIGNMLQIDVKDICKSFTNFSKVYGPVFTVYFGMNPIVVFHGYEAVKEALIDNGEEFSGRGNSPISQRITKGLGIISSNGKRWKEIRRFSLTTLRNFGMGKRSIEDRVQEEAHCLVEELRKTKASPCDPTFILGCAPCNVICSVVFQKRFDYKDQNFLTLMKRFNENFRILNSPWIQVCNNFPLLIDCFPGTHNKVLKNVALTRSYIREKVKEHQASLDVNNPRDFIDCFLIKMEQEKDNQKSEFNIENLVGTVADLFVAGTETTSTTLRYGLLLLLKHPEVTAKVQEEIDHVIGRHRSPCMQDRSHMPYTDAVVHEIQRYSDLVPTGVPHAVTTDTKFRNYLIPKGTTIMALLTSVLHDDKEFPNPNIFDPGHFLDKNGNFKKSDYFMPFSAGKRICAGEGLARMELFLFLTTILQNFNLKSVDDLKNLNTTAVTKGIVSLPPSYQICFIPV

[10] = Stability in rat plasma, cerebrum and cerebellum homogenate at 37 °C; type: in vitro ADME; conditions: for compound remaining, cerebellum: rat cerebellum homogenate; for compound remaining, cerebrum: rat cerebrum homogenate; for compound remaining, plasma: rat plasma
[11] = male, Wistar, rat, plasma, po, 40 mg/kg

Q: Which “Cmax and AUC0–8h relative to TRH” value ([1]; fasted rats, p.o. 40 mg/kg) does the source give for C[C@@H]1OC(=O)N[C@@H]1C(=O)N[C@@H](Cc1cscn1)C(=O)N1CCC[C@H]1C [Compound 79, 1-{N-[(4S,5S)-(5-Methyl-2-oxooxazolidine-4-yl)carbonyl]-3-(thiazol-4-yl)-L-alanyl}-(2R)-2-methylpyrrolidine trihydrate] here?
A: over 12 times

Q: And the AUC(0-t) [1, 11]?
A: 817 ± 349 ng·h/mL

Q: And the Cmax [1, 11]?
A: 636 ± 232 ng/mL

Q: What about the Tmax [1, 11] of the same compound?
A: 15 min

Q: What about the “rectal temperature compared with saline levels” value ([2]; 79 5 μmol/kg from 2 to 7 h, TRH 50 μmol/kg from 0 to 7 h) of the same compound?
A: > 2.5 °C

Q: And the “rectal temperature ΔAUC0–7h = AUC0–7h(compounds) – AUC0–7h(saline)” value ([2]; reserpine-induced hypothermia mice, TRH 50 μmol/kg, 79 5 μmol/kg)?
A: 28.0 ± 4.3 °C·h

Q: What about the “rectal temperature AUC0–7h” value ([2]; reserpine-induced hypothermia mice, TRH 50 μmol/kg, 79 5 μmol/kg, mean ± SD) of the same compound?
A: 233.4 ± 4.3 °C·h

Q: And the inhibition at 300 μM [3]?
A: ≤ 50%

Q: And the inhibition at 300 μM [4]?
A: ≤ 10%

Q: And the fall index [5]?
A: significant decrease

Q: What about the acute lethal dose [6] of the same compound?
A: over 2000 mg/kg

Q: And the “plasma TSH level” value ([7]; p.o. 0.1 mg/kg, at 0.5 h)?
A: 46.8 ng/mL

Q: What about the “plasma TSH level” value ([7]; p.o. 1 mg/kg, at 0.5 h) of the same compound?
A: 80.4 ng/mL

Q: What about the “plasma TSH level” value ([7]; p.o. 0.1 and 1 mg/kg, at 24 h) of the same compound?
A: recovered to vehicle levels

Q: And the Ki [8]?
A: 702 nM

Q: And the inhibition at 300 μM [9]?
A: ~20%

Q: And the “compound remaining, cerebellum” value ([10]; 15 min)?
A: 100 ± 0.0%

Q: And the “compound remaining, cerebellum” value ([10]; 30 min)?
A: 99.9 ± 0.0%

Q: And the “compound remaining, cerebellum” value ([10]; 60 min)?
A: 99.7 ± 0.0%

Q: What about the “compound remaining, cerebellum” value ([10]; 120 min) of the same compound?
A: 99.6 ± 0.1%

Q: What about the “compound remaining, cerebellum” value ([10]; 180 min) of the same compound?
A: 99.5 ± 0.1%

Q: What about the “compound remaining, cerebrum” value ([10]; 15 min) of the same compound?
A: 100.2 ± 0.2%

Q: And the “compound remaining, cerebrum” value ([10]; 30 min)?
A: 100.2 ± 0.1%

Q: What about the “compound remaining, cerebrum” value ([10]; 60 min) of the same compound?
A: 100.3 ± 0.1%

Q: And the “compound remaining, cerebrum” value ([10]; 120 min)?
A: 99.9 ± 0.1%

Q: And the “compound remaining, cerebrum” value ([10]; 180 min)?
A: 99.7 ± 0.1%

Q: And the “compound remaining, plasma” value ([10]; 15 min)?
A: 100 ± 0.1%

Q: And the “compound remaining, plasma” value ([10]; 30 min)?
A: 99.8 ± 0.1%

Q: What about the “compound remaining, plasma” value ([10]; 60 min) of the same compound?
A: 99.6 ± 0.3%

Q: And the “compound remaining, plasma” value ([10]; 120 min)?
A: 99.8 ± 0.2%

Q: What about the “compound remaining, plasma” value ([10]; 180 min) of the same compound?
A: 99.8 ± 0.1%

Reference: article PMC6217654 (ACS Omega, 2018)
